Only some compounds are listed: those with a hit (about 2.2% of all), similar ones and a draw of the others.
Exocytosis inh – LAMP-1 surface exposure blockers, TALL-104 cells – cell-based, flow cytometry, MLPCN library, primary screen. 360,000 compounds, 0.66% hits. TALL-104 LAMP-1 surface exposure; cells stimulated with thapsigargin and PMA. inhibition, % at 10 µM;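 active means inhibition above about 55%, limit read from the data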
ASAP1 inh – inhibitors of human ASAP1 ArfGAP activity, primary screen, biochemical, fluorescence polarization; Arf-GAP with SH3 domain, ANK repeat and PH domain-containing protein 1 (Homo sapiens), …; ASAP1-stimulated ARF1 GTP hydrolysis, GDP FP detection; inhibition, % at 16.5 µM; 360,000 compounds, 0.19% hits; AID 624377, 2012; in the data active means inhibition above about 25%;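 further: 0% = vehicle with enzyme and substrate and 100% = no enzyme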
V-ATPase pH – regulators of yeast V-ATPase proton pumping, primary screen, pHLuorin cytosolic pH fluorescence; S. cerevisiae; response, % at 10 µM; 350,000 compounds, 0.37% hits; in the data active means response mostly above about 7.3%, no sharp cut-off; inactive means mostly below about 5.4%; further: actives read high
ARFGAP1 inhibitor – inhibitors of rat ARFGAP1 GAP activity, primary screen, biochemical, fluorescence polarization, GDP tracer; Arfgap1-stimulated ARF1 GTP hydrolysis, GDP FP detection; 360,000 compounds, 0.26% hits; ADP-ribosylation factor GTPase-activating protein 1 (Rattus norvegicus), Q62848; inhibition, % at 16.5 µM;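 active means inhibition above a per-plate limit, mean inhibition of low control wells plus 3 SD, cut at about 25% in these data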;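 further: 0% = DMSO wells with enzyme and 100% = wells lacking Arfgap1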
Target sequence (Q62848 1-136 limits assumed): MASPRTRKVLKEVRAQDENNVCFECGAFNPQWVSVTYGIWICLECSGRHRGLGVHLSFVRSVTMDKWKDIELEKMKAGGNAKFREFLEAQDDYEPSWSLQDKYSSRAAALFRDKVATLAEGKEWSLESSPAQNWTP
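Assay system: Rat Arfgap1 GAP domain (His6, aa 1-136), purified enzyme | Buffer or medium: HEPES 25 mM pH 7.5, NaCl 150 mM, MgCl2, DTT | Schedule: GTP hydrolysis reaction 2 h at 25 °C | Signal: FP of antibody-bound GDP Alexa 633 tracer, ex 620/em 688 nm | Measure: Percent inhibition of Arfgap1-stimulated GTP hydrolysis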
NRP1-CendR mod – modulators of CendR peptide binding to NRP-1, primary screen, biochemical, fluorescence polarization, uHTS. FAM-RPARPAR peptide binding to NRP-1. 360,000 compounds, 0.85% hits. inhibition, % at 25 µM. AID 602438, 2012;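 active means inhibition or corrected inhibition above about 18%, plus a signal ratio from 0.5 to 1.5, limit read from the data, passing the limit was not always enough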
Numbers without * were called inactive; · = no result shown; + = active, no number.

SMILES	Exocytosis inh	ASAP1 inh	V-ATPase pH	ARFGAP1 inhibitor	NRP1-CendR mod
c1ccc(CNc2nc(NCc3ccccc3)c3ccccc3n2)cc1	60.8*	·	-0.7	·	-14.5
CC(=O)NNc1nc(-c2ccccc2)cs1	0.8	12.3	4.5	7.6	-8.5
Cc1ccc(NC(=O)c2ccco2)nc1	7.0	-5.2	6.4	1.1	11.6
COC(=O)[C@]12C[C@H](CC(=O)N3CCN(C(=O)c4ccco4)CC3)C(=O)N(Cc3ccc4c(c3)OCO4)C1=C[C@H](COCc1ccccc1)O[C@@H]2C	·	-11.0	·	4.5	·
CC12CCC3c4ccc(OCCCO)c([N+](=O)[O-])c4CCC3C1CCC2=O (configuration not stated)	·	8.1	·	3.6	·
COc1cc(NCCCC(C)N)c2ncccc2c1 (configuration not stated)	1.6	2.7	0.6	-6.0	44.2*
COc1cc(N(C)C)ccc1C=c1c2ccccc2n2c1cc(-c1ccccc1)[n+]2C	99.6*	35.6*	-4.2	12.6	-69.6
O=c1c2cc(F)ccc2sn1-c1ccccc1	-9.7	8.4	0.8	10.4	2.7
c1ccc(CNc2nc(-c3ccccc3)nc3ccccc23)cc1	1.7	-6.8	0.9	8.7	0.1
CCCCN1CC(N2CCN(Cc3ccccc3)CC2)CS1(=O)=O (configuration not stated)	15.6	2.7	·	9.9	3.7
COc1cccc(/C=C/C(=O)OCC(=O)c2ccc(Br)cc2)c1	-8.5	-2.9	3.4	11.7	18.4*
O=[N+]([O-])c1c(Nc2ccc(O)cc2)cc(Cl)c2nonc12	-13.2	-5.8	-1.8	-2.0	26.3*
Nc1[nH]c(C(=O)c2ccccc2)c(-c2ccc(Cl)cc2)c1C(=O)c1c[nH]c2ccc(F)cc12	·	10.2	·	5.9	·
CCCCN(C=O)c1c(CC)nc2ccc(C(=O)N(C)Cc3ccccc3)cn12	-0.2	0.6	·	-13.6	9.4
COc1ccc(C(=O)Nc2cccc(S(=O)(=O)NC3=NCCC3)c2)cc1OC	-1.8	6.9	3.5	8.8	-8.6
O=C(COc1ccc(Cl)cc1)NCc1nnc(SCC(=O)Nc2ccccc2)o1	-0.8	9.2	-1.2	4.7	16.2
CCOc1cc(NC(=S)NCCCN2CCOCC2)c(OCC)cc1NC(=O)c1ccccc1	-0.8	-6.9	1.7	-4.2	-11.8
N=C(N)c1ccc(N=Nc2c(O)ccc3c2[nH]c2ccccc23)cc1	0.5	174.8*	-0.2	+	72.5*
O=C(c1ccc(S(=O)(=O)Cc2ccccc2Cl)c([N+](=O)[O-])c1)N1CCOCC1	0.4	1.9	-1.3	-2.9	17.3*
CCn1c(=O)c([N+](=O)[O-])c(Cl)c2ccccc21	24.5	·	20.5*	·	-6.9
CCN(CC)c1ccc2ccc(=O)oc2c1	0.3	-9.1	-2.1	12.4	-3.9
C=CCN1[C@@H](C)[C@H](c2ccccc2)Oc2cccc(N3CCCC(C)C3)c2S1(=O)=O (some centres not stated)	·	7.7	·	3.1	·
Nc1nc(SCC(=O)N2CCCCC2)[nH]c(=O)c1NC(=O)c1ccccc1F	0.7	10.9	4.4	-5.1	3.9
Cc1c(NC(=O)c2cnn3c(C(F)(F)F)cc(-c4ccco4)nc23)c(=O)n(-c2ccccc2)n1C	-0.5	5.4	-1.6	-2.4	23.3*
COC(=O)C1=C(C)N(Cc2ccc(C(F)(F)F)cc2)C(=NCc2ccccc2C(F)(F)F)NC1c1ccc(F)cc1 (configuration not stated)	·	5.0	·	6.8	·
C=CCN1C(=O)/C(=C/c2ccc(-c3ccc(F)cc3)o2)SC1=S	93.2*	-4.7	7.3	7.2	-128.7
C[C@H](CO)N1C[C@H](C)[C@H](CN(C)Cc2cccc(F)c2)Oc2ncc(C3=CCCC3)cc2C1=O	·	-10.2	·	-3.8	·
COc1ccc(COc2cc(-c3cccc(OC)c3)nc3ccc(NC(=O)c4ccc(C)cc4)cc23)cc1	8.3	15.9	1.0	4.6	8.5

Screening data deposited in PubChem BioAssay by several laboratories.
